Compounds with a hit are over-represented: about 1.4% of the library has one in this group of screens.
ATG4B inh = ATG4B (human) cysteine protease inhibition | Q9Y4P1 | 0.51% of 340,000 active | inhibition, % at 8.33 µM | AID 504462 | ATG4B cleavage of LC3-PLA2, NBD-HPC fluorescence, 1 h; in the data active means inhibition above about 40%
CTSL1 counter = blocks F. hepatica cathepsin L1 in PFM18AAP counter-screen; recombinant F. hepatica cathepsin L1, Z-Leu-Arg-MCA fluorescence; AID 1906; 0.49% of 300,000 active; inhibition, % at 5.96 µM;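 active means inhibition above the mean of all tested compounds plus 3 SD, set per screening campaign, cut at about 17% in these data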;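 further: 0% = plate median of test compound wells and 100% = 1 µM Z-Phe-Ala-diazomethylketone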
HKDC1 inh = HKDC1 (human) hexokinase inhibition | recombinant HKDC1, G6PDH/diaphorase resazurin coupled fluorescence | AID 493160 | 0.16% of 340,000 active | inhibition, % at 20 µM;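 active means inhibition above about 35% when tested at 20 µM, limit read from the data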;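 further: plate controls were DMSO wells with enzyme for no effect and DMSO wells lacking enzyme for full effect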
Target sequence (Q2TB90 whole entry, looked up): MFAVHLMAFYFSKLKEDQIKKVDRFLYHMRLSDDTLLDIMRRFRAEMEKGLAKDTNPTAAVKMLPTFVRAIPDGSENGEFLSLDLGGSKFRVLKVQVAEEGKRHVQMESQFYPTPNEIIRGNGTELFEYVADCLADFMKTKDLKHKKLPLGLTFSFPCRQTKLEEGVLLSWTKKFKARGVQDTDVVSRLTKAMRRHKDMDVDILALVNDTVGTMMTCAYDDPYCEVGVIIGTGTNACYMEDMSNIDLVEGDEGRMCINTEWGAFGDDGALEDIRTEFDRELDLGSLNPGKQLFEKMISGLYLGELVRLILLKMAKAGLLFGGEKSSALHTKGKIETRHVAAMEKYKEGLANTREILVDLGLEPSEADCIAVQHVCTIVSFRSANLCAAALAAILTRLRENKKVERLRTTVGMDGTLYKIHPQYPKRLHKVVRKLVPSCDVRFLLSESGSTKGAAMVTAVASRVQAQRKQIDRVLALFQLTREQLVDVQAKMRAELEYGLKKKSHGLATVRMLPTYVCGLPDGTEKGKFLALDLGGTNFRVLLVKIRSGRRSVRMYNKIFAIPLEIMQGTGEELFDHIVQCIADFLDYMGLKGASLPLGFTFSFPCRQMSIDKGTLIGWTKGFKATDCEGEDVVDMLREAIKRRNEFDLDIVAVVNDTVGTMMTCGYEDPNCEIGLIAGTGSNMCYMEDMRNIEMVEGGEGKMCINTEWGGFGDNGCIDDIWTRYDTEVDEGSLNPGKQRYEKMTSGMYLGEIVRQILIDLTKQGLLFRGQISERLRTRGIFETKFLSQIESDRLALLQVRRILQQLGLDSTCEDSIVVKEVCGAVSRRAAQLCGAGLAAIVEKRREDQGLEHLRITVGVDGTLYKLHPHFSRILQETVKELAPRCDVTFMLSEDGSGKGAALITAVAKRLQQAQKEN
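Test system: HK5 enzyme. Quantity: 5 µg/mL HK5 final. Reagent: glucose and ATP substrates. Schedule: 90 min reaction incubation at room temperature, dark. Technique: resazurin-to-resorufin fluorescence via G6PDH and diaphorase coupling, 525/613 nm. Control set: DMSO wells with and without enzyme mix.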
Diaph act CS = activates diaphorase or chemically reduces, flagging diaphorase assay artifacts; 0.005% of 190,000 active; activation factor at 20 µM; Diaphorase/resazurin coupled assay, resorufin fluorescence, 16 min; hits give high values; 1 = vehicle wells, 0 = NADH-free wells; AID 1229;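 active means diaphorase activity raised at least twofold by the compound at 20 µM; inactive means activation factor below 2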
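test system = bacterial diaphorase enzyme (C. kluyveri) | quantity = enzyme 0.07 U/mL final | reagent = NADH substrate 0.114 mM plus resazurin dye 0.1 mM, final | incubation = 16 min enzyme reaction, ambient temperature | buffer or medium = HEPES pH 7.4 buffer with MgCl2 and Tween 20 | signal = fluorescence of resorufin, 544 nm excitation, 590 nm emission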
Diaph inh CS = diaphorase inhibition or chemical oxidation counter-screen. diaphorase resazurin-to-resorufin fluorescence, NADH, 16 min; bacterial (C. kluyveri) enzyme, not human. inhibition, % at 20 µM. 0.69% of 190,000 active. AID 1217;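 active means primary screen inhibition at 20 µM above a set limit, cut at about 50% in these data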;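 further: plate controls were DMSO with full reaction for no effect and wells lacking NADH for full effect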
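controls = No-NADH positive control and DMSO neutral control | system = Clostridium kluyveri diaphorase enzyme | timing = reaction incubation of 16 min at room temperature | signal = resorufin fluorescence 544/590 nm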
HKDC1 act conf2 = confirmation of human HKDC1 activators; shares compounds with HKDC1 inh; recombinant HKDC1, G6PDH/diaphorase resazurin fluorescence; hits give low values; inhibition, % at 20 µM; 14% of 740 active; AID 504708;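 active means inhibition at or below a set negative limit, negative inhibition meaning the enzyme was activated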
The depositor's hits bear a star; . = no result given.

SMILES	ATG4B inh	CTSL1 counter	HKDC1 inh	Diaph act CS	Diaph inh CS	HKDC1 act conf2
Cc1ccc(S(=O)(=O)Nc2ccc(O)c3ccccc23)c(C)c1	-8	.	52*	.	.	25
Cc1ccc(-n2nc3c(=O)n(CCCC(=O)NCC(C)c4ccccc4)nc(C)c3c2C)cc1 (stereo not given)	5	-2	-2	.	.	.
CCCc1nc2oc3c(NCCOCCO)ncnc3c2c2c1COC(C)(C)C2	-9	-1	39*	0.6	35	42
Cc1ccc(N=CC2=C(O)CC(c3ccccc3Cl)CC2=O)cc1 (stereo not given)	-6	2	-1	.	.	.
O=C1NC(=O)/C(=C\c2ccc(OCc3ccccc3)cc2)S1	8	9	11	.	.	.
COc1ccc2nc(Cl)cc(Cl)c2c1	2	1	1	.	.	.
Cn1cnc([N+](=O)[O-])c1Sc1ccc(Br)cc1	3	-3	-58	0.9	6	-7
COc1ccc(C)cc1NC(=O)CSc1nnc2ccc(-c3ccncc3)nn12	-5	-1	6	.	.	.
CCCc1nc2oc3c(OC)ncnc3c2c2c1COC(C)(C)C2	-17	2	37*	0.6	37	42
CC(=O)Nc1ccc(S(=O)(=O)NCC2CCC(C(=O)N3CC(C)CC(C)C3)CC2)cc1 (stereo not given)	4	4	-2	.	.	.
Cc1ccccc1C(=O)Nc1ccc2c(C#N)c3nc4ccccc4nc3n2c1	-1	-2	37*	0.3	72*	7
O=C(O)C1Nc2ccc(OC(F)(F)F)cc2C2C=CCC12 (stereo not given)	.	-4	.	.	.	.
OC[C@@H](O)[C@@H](O)[C@H](O)[C@@H](O)CO	-22	-1	-7	.	.	.
Cc1ccc2cc(C=C(C#N)C#N)c(N3CCCCC3)nc2c1	4	-3	41*	0.8	20	-11
Cc1ccc(SCC(=O)OCC(=O)NCCc2ccccc2)cc1C	7	.	-2	.	.	.
c1ccc2oc(C3=NNC(=NC4CC4)SC3)cc2c1	-9	1	-47	0.8	19	-24
COc1cc([N+](=O)[O-])ccc1-c1ccc(/C=C2\C(=O)ON=C2c2ccccc2)o1	10	.	44*	.	.	25
S=C(NN=C(c1ccccc1)c1ccccn1)N(Cc1ccccn1)Cc1ccccn1	3	.	-46	.	.	-59*
Cc1ccc2cc(CCNC(=O)c3ccc(S(=O)(=O)N4CCCCC4)cc3)c(=O)[nH]c2c1	-23	9	40*	0.3	72*	40
Cc1oc2c(c1C(=O)c1ccc(Cl)cc1)C(=O)C(=O)c1ccccc1-2	4	.	55*	0.4	60*	46
CC(CC(=O)N1CCc2ccccc21)S(=O)(=O)c1ccc2c(c1)NC(=O)CO2 (stereo not given)	-2	2	0	.	.	.
Cc1cc2cc(CCNC(=O)c3cccc([N+](=O)[O-])c3)c(=O)[nH]c2cc1C	-14	-1	40*	0.6	36	16
CC1CC(C)CN(C(=O)/C=C/c2ccc(S(=O)(=O)N3CCOCC3)cc2)C1 (stereo not given)	10	.	-4	.	.	.
O=C1C(O)=CC(=C(c2ccccc2)c2ccccc2)c2ccccc21	38	.	78*	.	.	18
COc1ccc(NC(=O)N(C)C[C@H]2Oc3ccc(NC(=O)NC4CCCCC4)cc3C(=O)N([C@H](C)CO)C[C@@H]2C)cc1	3	.	3	.	.	.
SMILES	ATG4B inh	CTSL1 counter	HKDC1 inh	Diaph act CS	Diaph inh CS	HKDC1 act conf2
CCC(C)n1c(=S)[nH]c2c(sc3ccc([N+](=O)[O-])cc32)c1=O (stereo not given)	1	-4	-1	0.4	62*	.
Cc1ccc(S(=O)(=O)N2CCN(C(=O)CN3CCCSc4ccccc43)CC2)cc1	13	.	3	.	.	.
CCCCn1c(N)c(N(CC(C)C)C(=O)CCCn2c(=O)oc3ccccc32)c(=O)[nH]c1=O	-2	-1	0	.	.	.
Cc1cc2cc(C(c3nnnn3Cc3ccco3)N3CCc4ccccc4C3)c(=O)[nH]c2cc1C (stereo not given)	-3	-5	8	0.4	59*	.
O=CN1CCN(C(=O)c2ccc(-c3nc4ccccc4s3)s2)CC1	-5	26*	-3	1.1	-10	.
COc1ccc(-c2cn(CCO)c(-c3ccc(Cl)nc3)n2)cc1	-6	-1	-5	.	.	.
O=c1[nH]c2ccccc2c(O)c1-[n+]1ccccc1	-12	-1	-8	.	.	.
Cc1ccc(/C=C/C(=O)c2ccc([N+](=O)[O-])o2)cc1	-1	1	46*	.	.	19
CCN(C(=O)c1ccco1)c1nnc(-c2cccnc2)s1	1	2	1	.	.	.
Cc1cc(N(CN2CCCC2=O)C(=O)c2ccc(F)cc2)no1	-6	-20	-3	0.9	6	.
CCN(CC)CCCN1C=C2C(=O)C(C)(OC(=O)CCC(=O)OC)C(=O)C(Br)=C2C=C1c1ccc(OC)cc1 (stereo not given)	3	-16	19	.	.	.
Cc1cc(C)c2cc(C)c3nnc(SCC(=O)NCc4ccc5c(c4)OCO5)n3c2c1	-9	3	32	0.6	43	31
O=C(/C=C/c1ccc(Br)cc1)NC(=S)Nc1ccc(S(=O)(=O)Nc2nccs2)cc1	37	2	30	0.8	17	40
CC(C)CCC1(C)NC(=O)N(CC(=O)c2ccc[nH]2)C1=O (stereo not given)	-7	7	9	.	.	.
COc1ccc(-c2oc(NC(=O)CCl)c(C#N)c2-c2ccc(OC)cc2)cc1	13	61*	46*	0.8	21	21
COc1ccc(-c2cc(C(=O)NNC(=S)NC(=O)c3c(-c4ccccc4)noc3C)[nH]n2)cc1	7	0	-46	0.7	34	-50*
COc1ccc(N2CCN(C(=O)CSc3nnc4c(C)cc5c(C)cc(C)cc5n34)CC2)cc1	-12	0	43*	0.6	44	19
Cc1nc(COC(=O)c2cc(O)c3ccccc3c2O)cs1	-3	.	60*	0.7	34	39
COc1cc(NC(=O)c2ccccc2)c(C)cc1NC(=O)CC(CC(=O)O)c1ccccc1 (stereo not given)	-6	1	0	.	.	.
COc1ccc(N2CCN(C(=O)CSc3nnc4c(C)cc5cc(C)ccc5n34)CC2)cc1	-12	4	21	0.6	43	.
Cc1ccc2oc(C(=O)N3CCC(N4CCSCC4)CC3)c(C)c2c1	-8	0	35*	.	.	-13
O=C(O)CSc1nc2ccc(C(=O)c3ccccc3)cc2[nH]1	-1	.	-4	.	.	.
Cc1cc(/C=C2/C(=N)N3C(=NC2=O)SN=C3S(C)(=O)=O)c(C)n1-c1ccc(F)cc1	4	10	20	0.7	34	.
Cc1ccc(C)c(S(=O)(=O)Nc2ccc(O)c(C(=O)O)c2)c1	3	-4	-5	0.9	8	.
COc1ccc(OC(=O)N2C/C(=C/c3ccccc3)C(=O)/C(=C\c3ccccc3)C2)cc1	-2	.	36*	.	.	2
